The source of these data is the array DNA melting data of Ke et al. (doi:10.1101/2024.01.08.574731).

The nature of data set [1]: folding enthalpy; higher = less favourable; fluorescence melt of hairpins on a sequencing array, two-state fit. The settings on record: sodium 0.088 M. Summed up:
(§1)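 On a sequenced MiSeq flow cell, library hairpins with annealed Cy3 and quencher oligos were imaged for Cy3 fluorescence in 2.5 °C steps up to 60 °C, in 50 mM Na-HEPES pH 8.0, 25 mM NaCl. Normalisation used pre-quench Cy3 and control constructs. Bootstrapped two-state fits gave melting temperature and folding enthalpy, combined by inverse variance across four replicates and with fitted temperatures raised by 9.35 °C to match UV melts.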

Data set [2] can be described thus: melting temperature; fluorescence melt of hairpins on a sequencing array, two-state fit, raised by 9.35 °C to match UV melts. To be noted: sodium 0.088 M. Summed up: as §1

As for GTCCACGAAAGTGTAGAC ((((((....)))..))), the folding enthalpy in data set [1] was -20.1 kcal/mol. For the same sequence, the Tm in data set [2] was 38.9 °C.

Take GCCACCACGAAAGTGGGC (((..(((....)))))): in data set [1], the folding enthalpy is -9.17 kcal/mol. In addition, the Tm in data set [2] was determined as 46 °C.

As to GCTTACTCGAAAGAGAGC (((..(((....)))))), the folding enthalpy in data set [1] was -14.5 kcal/mol. Also, the Tm in data set [2] was 30.1 °C.

In the case of GTCGGGCGAAAGCCGAC (((.(((....)))))), the folding enthalpy in data set [1] is -23 kcal/mol. Also, in data set [2], the Tm was 68.6 °C.

Consider GTACATGCGAAAGCATAC (((..(((....)))))), for which the folding enthalpy in data set [1] was -8.62 kcal/mol. For the same sequence, the Tm in data set [2] is 28.7 °C.

CGTATGAAAATACG (((((....))))): the folding enthalpy in data set [1] is -24.1 kcal/mol. Further, the Tm in data set [2] came out at 47.4 °C.

Regarding GACATACGAAAGTAGGTC (((.(((....))).))), the folding enthalpy in data set [1] is -39.1 kcal/mol. In data set [2], the Tm amounted to 52.7 °C.

GACTAAGCGAAAGCTGTC (((..(((....)))))): the folding enthalpy in data set [1] is -15 kcal/mol. For the same sequence, the Tm in data set [2] is 45 °C.

For GCGTATGGAAACACACGC ((((.((....)).)))), the folding enthalpy in data set [1] is -29 kcal/mol. Further, in data set [2], the Tm worked out at 46.3 °C.

As for GCTAACGGAAACGTCAGC (((.(((....))).))), in data set [1], the folding enthalpy is -26.6 kcal/mol. In addition, the Tm in data set [2] is 42.1 °C.

In the case of GGTGCTCGAAAGAGTACC (((.(((....))).))), the folding enthalpy in data set [1] is -45.9 kcal/mol. For the same sequence, in data set [2], the Tm is 60 °C.

Regarding ACCTTGAAAAAGGT (((((....))))), the folding enthalpy in data set [1] was -13.4 kcal/mol. Also, the Tm in data set [2] is 47.3 °C.

With GATCAACTTTTTGATC ((((((....)))))), the folding enthalpy in data set [1] was -37.8 kcal/mol. Also, in data set [2], the Tm came to 43.3 °C.

Consider GTTGCCGAAAGGCAGAAC ((((((....)))..))), for which, in data set [1], the folding enthalpy was -8.61 kcal/mol. For the same sequence, in data set [2], the Tm was 37.3 °C.

For the sequence GTGAAAGCGAAAGCTCAC (((..(((....)))))), in data set [1], the folding enthalpy is -23.9 kcal/mol. Further, the Tm in data set [2] was found to be 47.6 °C.

With GTATGCGAAAGCACTTAC ((((((....)))..))), the folding enthalpy in data set [1] was -13.1 kcal/mol. In data set [2], the Tm turned out to be 35.1 °C.

As for GCCAGCGGAAACGCCAGC ((..(((....)))..)), the folding enthalpy in data set [1] was -13.7 kcal/mol. For the same sequence, the Tm in data set [2] worked out at 39 °C.

As for GATCGGTGAGCCGATC ((((((....)))))), the folding enthalpy in data set [1] was -48.6 kcal/mol. For the same sequence, the Tm in data set [2] was 60.8 °C.

Consider GATCGTTTTGACGATC ((((((....)))))), for which the folding enthalpy in data set [1] was -40.3 kcal/mol. Further, the Tm in data set [2] came to 57.2 °C.

For the sequence GCGTTGCGAAAGCTATGC ((.(.((....)).).)), the folding enthalpy in data set [1] was -23.7 kcal/mol. For the same sequence, the Tm in data set [2] turned out to be 48.6 °C.

Regarding GCGGCCACGAAAGTGCGC (((..(((....)))))), the folding enthalpy in data set [1] was -17.4 kcal/mol. Also, the Tm in data set [2] came to 52.7 °C.

In the case of GGAAACGGAAACGTCTCC (((.(((....))).))), the folding enthalpy in data set [1] is -23.6 kcal/mol. Besides, the Tm in data set [2] was 37.2 °C.

As to GATCATTTAAATGATC ((((((....)))))), in data set [1], the folding enthalpy is -46.3 kcal/mol. Moreover, in data set [2], the Tm was determined as 48.4 °C.

On to GGGCGGGGAAACCCACCC (((.(((....))).))), for which, in data set [1], the folding enthalpy is -40.7 kcal/mol. In addition, the Tm in data set [2] stood at 54.6 °C.

For GTGCATCGAAAGATCCAC (((.(((....))).))), the folding enthalpy in data set [1] was -28.2 kcal/mol. Also, the Tm in data set [2] is 38.1 °C.

Take GACGCCCCGAAAGGGGTC (((..(((....)))))): in data set [1], the folding enthalpy is -7.73 kcal/mol. Further, the Tm in data set [2] was 40.2 °C.

As for GCGGTCGAAAGACCTCGC ((((((....)))..))), the folding enthalpy in data set [1] was -14.8 kcal/mol. For the same sequence, the Tm in data set [2] was found to be 50.2 °C.

For GTCCCTGGAAACGGGGAC (((((.(....).))))), in data set [1], the folding enthalpy is -49 kcal/mol. Also, in data set [2], the Tm is 56.4 °C.

Regarding GTTATCGAAAGATAAAAC ((((((....)))..))), in data set [1], the folding enthalpy is -9.3 kcal/mol. For the same sequence, the Tm in data set [2] stood at 26.5 °C.

In the case of GTACGCGGAAACGTGTGC (.((.((....)).)).), the folding enthalpy in data set [1] was -20.8 kcal/mol. In data set [2], the Tm was found to be 46.2 °C.

For GATCCATCAATGGATC ((((((....)))))), the folding enthalpy in data set [1] is -44 kcal/mol. Further, the Tm in data set [2] was 52.3 °C.

As for GTGCTTCGAAAGAACAC (((.(((....)))))), the folding enthalpy in data set [1] was -32.1 kcal/mol. The Tm in data set [2] was determined as 42.8 °C.

Take GCTAAGCGAAAGCTCAGC (((.(((....))).))): in data set [1], the folding enthalpy was -31.6 kcal/mol. The Tm in data set [2] came to 48 °C.

Turning to GCCCTGCGAAAGCAGTGC ((.((((....)))).)), in data set [1], the folding enthalpy was -17.3 kcal/mol. In data set [2], the Tm was 58.5 °C.

Consider GCTGATGCGAAAGCAAGC (((..(((....)))))), for which the folding enthalpy in data set [1] is -19.4 kcal/mol. Moreover, the Tm in data set [2] was 43.5 °C.

As to GCACCGGGAAACCAGTGC ((((.((....)).)))), in data set [1], the folding enthalpy is -32.1 kcal/mol. In data set [2], the Tm is 49.4 °C.

Take ATATGGAAACATAT (((((....))))): in data set [1], the folding enthalpy was -11.4 kcal/mol. Moreover, the Tm in data set [2] worked out at 27.6 °C.
